The values that follow come from ChEMBL document CHEMBL1143645, “Structure-activity relationship study of novel necroptosis inhibitors” (Bioorg Med Chem Lett, 2005).

Molecules are shown by their SMILES.

Data set [1] deals with Jurkat. Nature of the data set: Effective concentration required for inhibition of necroptosis in FADD deficient Jurkat T cells treated with TNF-alpha. The format is functional, cell-based. The conditions noted are these: Homo sapiens. The method, boiled down: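 FADD-deficient human Jurkat T cells given human TNFα 10 ng/mL plus rising concentrations of inhibitor for 24 h. Viability read by luminescent ATP-based assay and corrected for nonspecific toxicity. EC50 from nonlinear regression of sigmoid variable-slope dose–response curves, log inhibitor concentration versus viability.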

Data set [2] can be described thus: Maximum concentration in female mouse upon intravenous administration. Particulars: in vivo. Also on record: route intravenous. The format is ADME, organism-based. The method, boiled down: (§1)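 CD-1 mice of each sex given a single intravenous dose of 1 mg/kg. Vehicle was 10% propylene glycol in normal saline, dosing solution 0.16 mg/mL. Plasma pharmacokinetics followed over 8 h to give AUC, Cmax, half-life, Vss and clearance.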

The nature of data set [3]: Plasma concentration in male mouse after 180 min intravenous administration. The format is ADME. A digest of the protocol: (§2)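 Male CD-1 mice dosed intravenously at 1 mg/kg in 10% propylene glycol/normal saline (0.16 mg/mL). Brain and plasma concentrations measured at set post-injection times, and brain-to-plasma ratio calculated.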
Data set [4] is described as follows: Clearance value in female mouse upon intravenous administration. The format is ADME, organism-based. The conditions noted are these: in vivo, read-out: CLs. The method, boiled down:
as §1

Data set [5] is described as follows: Brain concentration in male mouse after 30 min intravenous administration. The format is ADME. A digest of the protocol: as §2
A short description of data set [6]: Volume of distribution at steady state was determined in male mouse upon intravenous administration. Format: ADME, organism-based. The conditions noted are these: in vivo. A digest of the protocol:
as §1

Data set [7] can be described thus: Clearance value in male mouse upon intravenous administration. Particulars: in vivo, read-out: CLs. The format is ADME, organism-based. A digest of the protocol:
as §1

Data set [8] can be described thus: Plasma concentration in male mouse after 30 min intravenous administration. Format: ADME. The method, boiled down: as §2
A short description of data set [9]: Maximum concentration in male mouse upon intravenous administration. Format: ADME, organism-based. Details: route intravenous. Particulars: in vivo. A digest of the protocol: as §1
Data set [10] in a line: Area under curve concentration in female mouse after 8 hours of intravenous administration. Format: ADME. Details: time < 8 hr, route intravenous. The conditions noted are these: in vivo. The method, boiled down: as §1
A short description of data set [11]: Area under curve concentration in male mouse after 8 hours of intravenous administration. The format is ADME. Details: time < 8 hr, route intravenous. The conditions noted are these: in vivo. A digest of the protocol:
as §1

The nature of data set [12]: Ratio between concentration in brain to that of plasma was determined n male mouse after 30 min intravenous administration. Format: ADME. A digest of the protocol:
as §2

Take `CN1C(=O)C(Cc2c[nH]c3cc(Cl)ccc23)NC1=S` (stereo unspecified): the EC50 (in general, the midpoint of the concentration-response curve) in data set [1] was > 10 µM.

As for `CN1C(=O)NC(Cc2cn(C)c3c(Cl)cccc23)C1=O` (stereo unspecified), it took 3.8 µM to reach a half-maximal effect in data set [1] (EC50).

`CN1C(=O)C(Cc2cn(C)c3c(Cl)cccc23)NC1=S` (stereo unspecified): the EC50 in data set [1] is > 10 µM.

`CN1C(=O)NC(Cc2c[nH]c3ccccc23)C1=O` (stereo unspecified) registered an EC50 in data set [1] of 1.3 µM.

Take `Cc1cccc2c(CC3NC(=O)N(C)C3=O)c[nH]c12` (stereo unspecified): the midpoint of the response in data set [1], the EC50, lay at 0.33 µM.

Consider `CN1C(=O)C(Cc2c[nH]c3c(Cl)cccc23)N(C)C1=O` (stereo unspecified), for which, in data set [1], the EC50 was > 10 µM.

Regarding `CCCCN1C(=O)NC(Cc2c[nH]c3c(Cl)cccc23)C1=O` (stereo unspecified), the EC50 in data set [1] stood at 0.85 µM.

`CN1CC(Cc2c[nH]c3c(Cl)cccc23)NC1=O` (stereo unspecified): the EC50 in data set [1] was > 10 µM.

`CN1C(=O)OC(Cc2c[nH]c3c(Cl)cccc23)C1=O` (stereo unspecified) had a half-maximal effective concentration (EC50) in data set [1] of 0.38 µM.

The compound `COc1cccc2c(CC3NC(=O)N(C)C3=O)c[nH]c12` (stereo unspecified) came in with an EC50 in data set [1] of 0.71 µM.

Take `CN1C(=O)NC(Cc2c[nH]c3c(OCc4ccccc4)cccc23)C1=O` (stereo unspecified): in data set [1], the EC50 was > 10 µM.

As for `CN1C(=O)NC(Cc2c[nH]c3cc(Cl)ccc23)C1=O` (stereo unspecified), the EC50 in data set [1] amounted to 5.7 µM.

As for `COc1ccc2[nH]cc(CC3NC(=O)N(C)C3=O)c2c1` (stereo unspecified), the EC50 in data set [1] was > 10 µM.

As for `O=C1NC(=O)C(Cc2c[nH]c3ccccc23)N1` (stereo unspecified), the EC50 in data set [1] was > 10 µM.

For the compound `CN1C(=O)C(Cc2c[nH]c3c(Br)cccc23)NC1=S` (stereo unspecified), a half-maximal effect in [1] (EC50) was put at 0.16 µM.

The compound `CN1C(=O)N[C@@H](Cc2c[nH]c3c(Cl)cccc23)C1=O` showed an EC50 in [1] of 0.23 µM.

As for `CN1C(=O)C(Cc2cn(C)c3ccccc23)NC1=S` (stereo unspecified), the EC50 in [1] is > 10 µM.

As to `O=C1NC(=S)NC1Cc1c[nH]c2ccccc12` (stereo unspecified), the EC50 in data set [1] was > 10 µM.

In the case of `CN1C(=O)C(Cc2csc3ccccc23)NC1=S` (stereo unspecified), the EC50 in data set [1] is 4.8 µM.

Regarding `CCN1C(=O)N[C@@H](Cc2c[nH]c3c(Cl)cccc23)C1=O`, the EC50 in data set [1] came out at 0.18 µM.

In data set [1], `CN1C(=O)C(Cc2c[nH]c3c(F)cccc23)NC1=S` (stereo unspecified) registered an EC50 of 0.26 µM.

The compound `CN1C(=O)N[C@H](Cc2c[nH]c3c(Cl)cccc23)C1=O` gave an EC50 in [1] of 0.05 µM.

As for `O=C1NC(Cc2c[nH]c3c(Cl)cccc23)CO1` (stereo unspecified), the EC50 in data set [1] is > 10 µM.

With `CC(C)N1C(=O)NC(Cc2c[nH]c3c(Cl)cccc23)C1=O` (stereo unspecified), the EC50 in data set [1] was > 10 µM.

Consider `CN1C(=O)NC(Cc2c[nH]c3cccc(Cl)c23)C1=O` (stereo unspecified), for which the EC50 in [1] is 9.2 µM.

Regarding `CN1C(=O)NC(Cc2c[nH]c3c(Cl)cc(Cl)cc23)C1=O` (stereo unspecified), in data set [1], the EC50 is > 10 µM.

As for `CN1C(=O)NC(Cc2c[nH]c3c(Cl)cccc23)C1=O` (stereo unspecified), the Cmax (commonly the highest concentration seen after dosing) in data set [2] worked out at 573 ng/mL; in [9] it was 873 ng/mL. In addition, the concentration at 3 h in data set [3] was determined as 3 nM. The clearance in [4] was found to be 100 mL/min/kg; in data set [7] it was 61 mL/min/kg. The compound also displayed an EC50 in data set [1] of 0.21 µM. Moreover, the results for the concentration at 0.5 h in data set [5] and in data set [8] were 740 nM and 310 nM, respectively. For the same compound, the Vss – broadly, a proportionality between amount in the body and measured concentration, not a real space – in data set [6] was found to be 2.5 L/kg. The Vd in [6] (male, read-out: Vss) was 2.5 L/kg. In addition, the AUC – broadly, the area under the concentration-time curve, a measure of exposure – at 8 h in data set [10] was 165 ng·h/mL; in [11], 274 ng·h/mL. For the same compound, in data set [12], the Kp (as a rule, tissue or fluid exposure divided by exposure in the circulation) at 0.5 h was 2.4.

In the case of `CN1C(=O)NC(Cc2csc3ccccc23)C1=O` (stereo unspecified), in [1], the response was half-maximal at 5.6 µM (EC50).

In data set [1], `CN1C(=O)C(Cc2c[nH]c3c(Cl)cccc23)NC1=S` (stereo unspecified) came in with an EC50 of 0.18 µM.

Consider `CCCCOc1cccc2c(CC3NC(=O)N(C)C3=O)c[nH]c12` (stereo unspecified), for which, in [1], the EC50 was determined as 0.27 µM.

Take `CN1C(=O)NC(Cc2c[nH]c3c(F)cccc23)C1=O` (stereo unspecified): in [1], the EC50 was found to be 0.59 µM.

On to `Cc1[nH]c2ccccc2c1CC1NC(=O)N(C)C1=O` (stereo unspecified), for which the EC50 in [1] is > 10 µM.

`COc1cccc2c(CC3NC(=S)N(C)C3=O)c[nH]c12` (stereo unspecified) gave a half-maximal effective concentration (EC50) in data set [1] of 0.63 µM.

In data set [1], `CN1C(=O)C(Cc2c[nH]c3ccccc23)NC1=S` (stereo unspecified) [NECROSTATIN] yielded an EC50 of 0.49 µM.
